Screening results deposited in PubChem by several laboratories.
CYP2C9 act – CYP2C9 (human) activation; activation factor at 5 µM; AID 1024; recombinant CYP2C9, luciferin-H conversion, luminescence; stronger effect = higher value; factor 1 = untreated enzyme, 0 = blocked; 96,000 compounds, 1.4% hits; P11712;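 active means activation factor of 2 or more for CYP2C9 at a 5 µM dose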
Rev-RRE block – disrupts HIV-1 Rev binding to RRE RNA; P05866; Rev peptide-RRE RNA binding, FRET; 97,000 compounds, 0.79% hits; inhibition, % at 8 µM; AID 704;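 active means inhibition above the screen-wide mean plus 3 SD, cut at about 35% in these data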
Target sequence (P05866 whole entry, looked up): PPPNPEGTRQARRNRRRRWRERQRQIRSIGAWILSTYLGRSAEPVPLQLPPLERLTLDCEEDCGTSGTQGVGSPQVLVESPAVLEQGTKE
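System: Cy5-labelled duplex RRE RNA binding fluorescein-labelled HIV Rev peptide; Signal: fluorescein-to-Cy5 FRET, 480 nm excitation; Also added: labelled Rev peptide; Compound: one concentration, 8 µM nominal; Buffer or medium: HEPES pH 7.5 salt buffer with EDTA; Read-out: % inhibition of FRET ratio versus controls; Schedule: 5 min preincubation and 15 min binding, 25 °C.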
Cav32 inh – blocks human Cav3.2 T-type calcium channel. AID 449739. B-score at 10 µM. 100,000 compounds, 4% hits. O95180. Cav3.2-expressing cells, Fluo-4 calcium fluorescence FDSS; stronger effect = lower value;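 active means single-dose well whose peak fluorescence ratio is a statistical outlier from its plate by either plate-standardised score or position-corrected B-score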
CYP2C19 inh – blocks human cytochrome P450 2C19; CYP2C19 Supersomes, luciferin-H EGE luminescence, 30 min; P33261; 96,000 compounds, 21% hits; AID 778; inhibition, % at 5 µM;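 active means CYP2C19 inhibition above a set limit at 5 µM in the primary screen, cut at about 50% in these data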
Target sequence (P33261 whole entry, looked up): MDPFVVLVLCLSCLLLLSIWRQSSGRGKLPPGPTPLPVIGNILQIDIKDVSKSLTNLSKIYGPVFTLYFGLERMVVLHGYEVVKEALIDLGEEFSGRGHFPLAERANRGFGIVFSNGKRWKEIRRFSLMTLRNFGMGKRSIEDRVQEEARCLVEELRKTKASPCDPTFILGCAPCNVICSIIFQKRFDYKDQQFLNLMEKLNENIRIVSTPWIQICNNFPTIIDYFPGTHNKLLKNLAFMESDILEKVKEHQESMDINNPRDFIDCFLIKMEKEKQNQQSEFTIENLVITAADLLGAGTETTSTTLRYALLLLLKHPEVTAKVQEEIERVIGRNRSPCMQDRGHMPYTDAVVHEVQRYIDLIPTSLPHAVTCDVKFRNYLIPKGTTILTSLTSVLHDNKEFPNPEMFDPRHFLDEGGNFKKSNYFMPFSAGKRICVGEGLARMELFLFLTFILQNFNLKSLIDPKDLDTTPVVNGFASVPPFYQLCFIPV
CYP2C19 activ – activators of human cytochrome P450 2C19; activation factor at 5 µM; P33261; AID 1025; 96,000 tested, under 10 active; recombinant CYP2C19, luciferin-H EGE luminescence; stronger effect = higher value; 0 = fully inhibited enzyme, 1 = untreated enzyme;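 active means activation factor of at least 2 at 5 µM in the primary screen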
CYP2C9 inhib – blocks human cytochrome P450 2C9; P11712; CYP2C9 Supersomes, luciferin-H conversion, luminescence; inhibition, % at 5 µM; 96,000 compounds, 20% hits; AID 777;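 active means blocking of liver enzyme CYP2C9 beyond about 50% at 5 µM, limit read from the data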
Hits are given with their value; [ ] = remark or other dose. A selection: hits, their analogues and other compounds. The true share with any hit is near 27%.

For Cc1cc(C(=O)CSCc2nnc3n(CCC(C)C)c(=O)c4ccccc4n23)c(C)n1C the results were Rev-RRE block inactive.
`CCCOc1ncnc2c1[nH]c1ccccc12` gave CYP2C9 act inactive, Rev-RRE block inactive, CYP2C19 inh inactive, CYP2C19 activ inactive and CYP2C9 inhib inactive.
For COc1ccccc1Oc1ccc(S(=O)(=O)N2CCCC2)cc1 the results were CYP2C9 act inactive, Rev-RRE block inactive, Cav32 inh inactive, CYP2C19 inh 56, CYP2C19 activ inactive and CYP2C9 inhib 78.
O=C(COC(=O)Cc1ccc(S(=O)(=O)N2CCOCC2)s1)NCCc1ccccc1 was read as CYP2C9 act inactive, Rev-RRE block inactive, Cav32 inh inactive, CYP2C19 inh inactive, CYP2C19 activ inactive and CYP2C9 inhib 60.2.
`CC(=O)N1CCN=C1SCc1ccccc1F` gave CYP2C9 act inactive, Cav32 inh inactive, CYP2C19 inh inactive, CYP2C19 activ inactive and CYP2C9 inhib inactive.
`Nc1nc(C2CCCN2S(=O)(=O)c2ccc(Cl)cc2)cs1` (configuration not stated) gave CYP2C9 act inactive, Rev-RRE block inactive, Cav32 inh inactive, CYP2C19 inh 80, CYP2C19 activ inactive and CYP2C9 inhib inactive.
Screening COC(=O)c1ccccc1NC(=S)NC(=O)COc1ccc(C)cc1 returned Rev-RRE block inactive and Cav32 inh inactive.
Screening COc1ccc(C)cc1S(=O)(=O)NC1CCCCC1C (configuration not stated) returned CYP2C9 act inactive, Rev-RRE block inactive, Cav32 inh inactive, CYP2C19 inh 85.2, CYP2C19 activ inactive and CYP2C9 inhib 89.4.
`Cc1cc(C)c(C#N)c(SCC(=O)c2cc(C)n(CCc3ccccc3)c2C)n1` gave CYP2C9 act inactive, Rev-RRE block inactive, Cav32 inh inactive, CYP2C19 inh 82, CYP2C19 activ inactive and CYP2C9 inhib 85.
`Cc1ccc2[nH]c(=O)c(CN(Cc3ccco3)C(=O)c3ccncc3)cc2c1` gave CYP2C9 act inactive, Cav32 inh inactive, CYP2C19 inh 100, CYP2C19 activ inactive and CYP2C9 inhib 96.
Screening O=C(O)c1ccc(SCc2cnc(Cl)s2)cc1 returned CYP2C9 act inactive, Rev-RRE block inactive, Cav32 inh inactive, CYP2C19 inh inactive, CYP2C19 activ inactive and CYP2C9 inhib inactive.
Screening CC12CCC(C(=O)N3CCN(c4ccccc4)CC3)(CC1=O)C2(C)C (configuration not stated) returned CYP2C9 act inactive, Rev-RRE block inactive, Cav32 inh inactive, CYP2C19 inh 54, CYP2C19 activ inactive and CYP2C9 inhib inactive.
O=C(N1CCCC1)C12CCC3CC(CC(C3)C1)C2 was read as CYP2C9 act inactive, Rev-RRE block inactive, Cav32 inh inactive, CYP2C19 inh inactive, CYP2C19 activ inactive and CYP2C9 inhib inactive.
`O=C(CCn1cccc1)NCc1ccc2c(c1)OCO2` gave CYP2C9 act inactive, Rev-RRE block inactive, Cav32 inh inactive, CYP2C19 inh inactive, CYP2C19 activ inactive and CYP2C9 inhib inactive.
`C=CCOc1nc2c(c(=O)n(Cc3ccc(Cl)cc3)c(=O)n2C)n1C` gave CYP2C9 act inactive, Cav32 inh inactive, CYP2C19 inh inactive, CYP2C19 activ inactive and CYP2C9 inhib inactive.
C=CCSc1nc(N(CC)CC)c2sccc2n1 was read as CYP2C9 act inactive, Rev-RRE block inactive, Cav32 inh inactive, CYP2C19 inh inactive, CYP2C19 activ inactive and CYP2C9 inhib inactive.
For Cc1cccc(N(C(=O)Nc2ccccc2)C2=NCC(C)S2)c1 (configuration not stated) the results were CYP2C9 act inactive, Rev-RRE block inactive, Cav32 inh inactive, CYP2C19 inh 68.2, CYP2C19 activ inactive and CYP2C9 inhib 81.2.
Screening Cc1cc(C)c(C#N)c(SC(F)F)n1 returned CYP2C9 act inactive, Rev-RRE block inactive, Cav32 inh inactive, CYP2C19 inh inactive, CYP2C19 activ inactive and CYP2C9 inhib inactive.
`CCOC(=O)Cc1csc(SCc2nc3sc4c(c3c(=O)[nH]2)CCC4)n1` gave CYP2C9 act inactive, Rev-RRE block inactive, Cav32 inh inactive, CYP2C19 inh inactive, CYP2C19 activ inactive and CYP2C9 inhib inactive.
Screening COC(=O)c1ccc2c(=O)n(CCCCCC(=O)NCc3ccccc3)c(=O)[nH]c2c1 returned CYP2C9 act inactive, Rev-RRE block inactive, Cav32 inh inactive, CYP2C19 inh inactive, CYP2C19 activ inactive and CYP2C9 inhib 51.
COc1ccc2c(C)cc(SCc3c(C)noc3C)nc2c1 was read as CYP2C9 act inactive, Rev-RRE block inactive, Cav32 inh inactive, CYP2C19 inh 50.5, CYP2C19 activ inactive and CYP2C9 inhib 57.0.
Screening CCCCN(CCCC)S(=O)(=O)c1ccc(NC(=O)CN2CCOCC2)cc1 returned CYP2C9 act inactive, Rev-RRE block inactive, Cav32 inh inactive, CYP2C19 inh 72.5, CYP2C19 activ inactive and CYP2C9 inhib 91.0.
`COCCn1c(C)cc(C(=O)CSc2nc(C)cc(C)c2C#N)c1C` gave CYP2C9 act inactive, Rev-RRE block inactive, Cav32 inh inactive, CYP2C19 inh 78, CYP2C19 activ inactive and CYP2C9 inhib inactive.
Screening c1ccc(Cn2nnc(CNc3ccccc3)c2-c2c(CNc3ccccc3)nnn2Cc2ccccc2)cc1 returned Cav32 inh inactive.
For Cc1nn(CCC(=O)NNC(=S)Nc2ccc(Cl)cc2)c(C)c1[N+](=O)[O-] the results were Rev-RRE block inactive and Cav32 inh inactive.
For CC(C)NS(=O)(=O)c1ccc(OCC(=O)Nc2ccc(F)cc2F)cc1 the results were CYP2C9 act inactive, Rev-RRE block inactive, Cav32 inh inactive, CYP2C19 inh inactive, CYP2C19 activ inactive and CYP2C9 inhib 50.
Screening O=C(O)C(=O)/C(=C\c1cccc2ccccc12)c1ccc2ccccc2n1 returned CYP2C9 act inactive, Rev-RRE block 89[fluorescence artefact?], Cav32 inh -5.5, CYP2C19 inh inactive, CYP2C19 activ inactive and CYP2C9 inhib inactive.
`C=CCNC(=O)c1ccccc1NC(=O)c1ccccc1` gave CYP2C9 act inactive, Rev-RRE block inactive, Cav32 inh inactive, CYP2C19 inh inactive, CYP2C19 activ inactive and CYP2C9 inhib inactive.
For COc1ccccc1C(=O)NCCn1ccc2ccccc21 the results were CYP2C9 act inactive, Rev-RRE block inactive, Cav32 inh inactive, CYP2C19 inh 88, CYP2C19 activ inactive and CYP2C9 inhib inactive.
Screening CCSc1nnc(NC(=O)C(CC)(C(F)(F)F)C(F)(F)F)s1 returned CYP2C9 act inactive, Rev-RRE block inactive, Cav32 inh inactive, CYP2C19 inh inactive, CYP2C19 activ inactive and CYP2C9 inhib 98.
O=c1ccn(Cc2ccccc2)c2ccccc12 was read as Cav32 inh inactive.
CC(C)COc1ccc(C(=O)NCc2ccco2)cc1 was read as CYP2C9 act inactive, Rev-RRE block inactive, Cav32 inh inactive, CYP2C19 inh inactive, CYP2C19 activ inactive and CYP2C9 inhib inactive.
